Results published in ChEMBL document CHEMBL1123348, “Characterization of the neurotoxic potential of m-methoxy-MPTP and the use of its N-ethyl analogue as a means of avoiding exposure to a possible Parkinsonism-causing agent” (J Med Chem, 1986).
Where “and” joins values, the source holds several entries; their conditions need not be identical. Equal values may be shown once.

What was measured:
Format in all cases: functional, organism-based
Mus musculus [1] = assay: Tested for the concentration of HVA in striatum of mouse brain one week after four daily injections at dose of 20 mg/kg; parameters: dose 20 mg/kg
Summary of the method: (§1)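 Male CRL/CFW mice received subcutaneous injections daily for 4 days. Animals were killed 7 days after the last dose. Brains were removed rapidly, and striata were dissected, frozen on dry ice and stored at -15 °C until analysis of dopamine, DOPAC and HVA. Values are means ± standard errors for 6 mice/group.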

Mus musculus [2] = assay: Tested for the concentration of dopamine in striatum of mouse brain one week after four daily injections at 20 mg/kg dose; parameters: dose 20 mg/kg; summary of the method: as §1
Mus musculus [3] = assay: Tested for the concentration of HVA in striatum of mouse brain one week after four daily injections at doses of 20 mg/kg; parameters: dose 20 mg/kg; summary of the method: as §1
Mus musculus [4] = assay: Tested for the concentration of DOPAC (dihydroxyphenyl-acetic acid) in striatum of mouse brain one week after four daily injections at dose of 20 mg/kg; parameters: dose 20 mg/kg; summary of the method: as §1
Mus musculus [5] = assay: Tested for the concentration of HVA in striatum of mouse brain one week after four daily injections at a dosage of 80 mg/kg; parameters: dose 80 mg/kg; summary of the method: as §1
Mus musculus [6] = assay: Tested for the concentration of DOPAC (dihydroxyphenyl-acetic acid) in striatum of mouse brain one week after four daily injections at a dosage of 80 mg/kg; parameters: dose 80 mg/kg; summary of the method: as §1
Mus musculus [7] = assay: Tested for the concentration of dopamine in striatum of mouse brain one week after four daily injections at 80 mg/kg dose; parameters: dose 80 mg/kg; summary of the method: as §1
Mus musculus [8] = assay: Tested for the concentration of DOPAC (dihydroxyphenyl-acetic acid) in striatum of mouse brain one week after four daily injections at dose of 80 mg/kg; parameters: dose 80 mg/kg; summary of the method: as §1
Mus musculus [9] = assay: Tested for the concentration of HVA in striatum of mouse brain one week after four daily injections at dose of 40 mg/kg; parameters: dose 40 mg/kg; summary of the method: as §1
Mus musculus [10] = assay: Tested for the concentration of dopamine in striatum of mouse brain one week after four daily injections at 40 mg/kg dose; parameters: dose 40 mg/kg; summary of the method: as §1
Mus musculus [11] = assay: Tested for the concentration of HVA in striatum of mouse brain one week after four daily injections at dose of 80 mg/kg; parameters: dose 80 mg/kg; summary of the method: as §1
Mus musculus [12] = assay: Tested for the concentration of dopamine in striatum of mouse brain one week after four daily injections at 80 mg/kg of the compound; parameters: dose 80 mg/kg; summary of the method: as §1
Mus musculus [13] = assay: Tested for the concentration of DOPAC (dihydroxyphenyl-acetic acid) in striatum of mouse brain one week after four daily injections at dose of 40 mg/kg; parameters: dose 40 mg/kg; summary of the method: as §1

| SMILES | Concentration (Mus musculus [1]) | Concentration (Mus musculus [2]) | Concentration (Mus musculus [3]) | Concentration (Mus musculus [4]) | Concentration (Mus musculus [5]) | Concentration (Mus musculus [6]) | Concentration (Mus musculus [7]) | Concentration (Mus musculus [8]) | Concentration (Mus musculus [9]) | Concentration (Mus musculus [10]) | Concentration (Mus musculus [11]) | Concentration (Mus musculus [12]) | Concentration (Mus musculus [13]) |
| --- | --- | --- | --- | --- | --- | --- | --- | --- | --- | --- | --- | --- | --- |
| CCN1CC=C(c2cccc(OC)c2)CC1 | 6.38 nM/g | 62.7 nM/g and 82.1 nM/g | 5.46 nM/g | 4.6 nM/g and 5.55 nM/g | – | – | – | – | – | – | – | – | – |
| COc1cccc(C2=CCN(C)CC2)c1 | – | 84.8 nM/g | 8.07 nM/g | 5.09 nM/g | 2.41 nM/g | 0.9 nM/g | 15.9 nM/g | 1.38 nM/g | 5.66 nM/g | 38.1 nM/g | 2.97 nM/g | 7.9 nM/g | 2.93 nM/g |
